The source made the active and inactive calls.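 The calls were made as follows: active = duplicate-averaged activation above buffer control mean plus 5 SD of those controls; inactive = the rest.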

A short description of the experiment: thallium flux activation in parental CHO cells, counter-screen for KCNQ1 potentiator project (AID 493006).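 As to activation: fluorescence ratio of max minus min over baseline after K+ and Tl+ depolarization.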 Conditions: parental CHO-K1 cells, FluxOR thallium flux, at 10 µM; active compounds read high. In a few lines: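 Assay system: parental CHO-K1 cells lacking KCNQ1, loaded with FluxOR thallium dye; timing: dye 90 min RT, compound 20 min RT; signal: kinetic thallium-flux fluorescence; repeats: duplicate wells per compound, percent values averaged; benchmarks: buffer and R-L3 controls; reagent: Potassium/thallium depolarization pulse; read-out: fluorescence change ratio scaled 0% buffer, 100% R-L3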
For orientation: Counterscreens check selectivity or assay interference.
For `CC(=O)Nc1c2c(nn1-c1ccc(C)cc1)CS(=O)(=O)C2`, the result was inactive.
Consider `CN(C)CCNc1ncnc2c1sc1nc(N3CCCC3)c3c(c12)CC(C)(C)OC3`, for which the result was inactive.
On the same count and under the same terms, the same measure for `CC(=O)c1c(O)cc(C)n(-c2ccc(F)cc2)c1=O`: “inactive”.
As for `COCCn1c(SCC(=O)NCc2ccc3c(c2)OCO3)nnc1C(C)C`, the result was inactive.
In the case of `CCC(C(=O)OCC(=O)NC(=O)NC(C)(C)C)c1ccccc1` (stereo not drawn), the outcome was inactive.
As to `Cc1nn2c(NCc3ccccn3)cc(C(C)C)nc2c1-c1ccccc1`, the outcome was inactive.
Still for that read-out and setting: next, `CCOC(=O)CSc1nc2ccccc2n2c(C)nnc12`: “inactive”.
Regarding `Cc1cccc(/C=C/C(=O)c2cc(Br)ccc(=O)c2O)c1`, the activation is 170% (active).
Regarding `N=c1ccn(CC(=O)c2ccc(-c3ccccc3)cc2)cc1`, the result was inactive.
Regarding `O=C(NC(=S)Nc1ccccc1)c1cccs1`, the activation was 137% (active).
As for `CC(/C=C1\SC(=S)N(NS(=O)(=O)c2ccc(C)cc2)C1=O)=C\c1ccccc1`, the activation was 507% (active).
For the compound `O=C(COc1ccc(Cl)cc1)NNC(=O)C(=O)NC1CCCCC1`, the result was inactive.
On to `COc1ccc(-n2cc(CNC3CCN(C)CC3)c(-c3cccc(F)c3)n2)cc1`, for which the activation is 142% (active).
Turning to `COc1cc(OC)cc(C(=O)NC(=S)N2CCCCCC2)c1`, the result was inactive.
Same read-out and setting: next, `Nc1c(C(=O)Nc2ccc(F)cc2)nnn1-c1cccc(C(F)(F)F)c1`: “inactive”; `CC(C)(C)n1nnnc1C(c1cc2cc3c(cc2[nH]c1=O)OCCO3)N1CCSCC1` (stereo not drawn): “inactive”.
With `O=C(NNc1nc2c(F)cccc2s1)c1cc(=O)c2ccccc2o1`, the result was inactive.
With `CCc1ccc(NC(=O)C(=O)NNC(=O)COc2cccc(OC)c2)cc1`, the activation is 164% (active).

Values taken from PubChem BioAssay.
